From PubChem BioAssay AID504365 (Broad Institute, 2011)
Active and inactive are the calls of the source.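 The calls were made as follows: active = fitted curve reaches 10% of the positive control caspase activation at or below the top valid tested dose; inactive = signal shifts the opposite way, plus the rest.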

Tested on: Mel501 cells, caspase-3/7 Glo luminescence, 6 h
Test: caspase-3/7 activation in Mel501 cells, dose response, orthogonal assay for A1 inhibitor project, cell-based, luminescence, dry powder, set 2 (AID 504365)
Settings: not given
Procedure, shortened: (§1)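 Material: Mel501 cells. Amount: 2500 Mel501 cells per well. Medium: RPMI-1640, 10% FBS, TSA. Compound dosing: pin-transferred compound. Incubation: 6 h compound (37 °C, 5% CO2), then 1 h Caspase-Glo. Measured by: Caspase-Glo 3/7 luminescence. Read-out: caspase-3/7 activation, shown by rising luminescence signal.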

| SMILES | AC10 |
| --- | --- |
| O=c1[nH]c2ccccc2c(Cl)c1[N+](=O)[O-] | > 35 µM (inactive) |
| O=c1c([N+](=O)[O-])c(Cl)c2ccccc2n1Cc1ccccc1 | 30.2 µM |
| Cn1c(=O)c([N+](=O)[O-])c(Cl)c2ccccc21 | > 35 µM (inactive) |

Tested on: not listed separately
Test: as above
Settings: Mel501 cells, caspase-3/7 Glo luminescence, 6 h; at 16 µM (top of the series)
Procedure, shortened: as §1

| SMILES | caspase activation |
| --- | --- |
| CC1(C)CCC(c2ccc(Cl)cc2)=C(CN2CCN(c3ccc(C(=O)NS(=O)(=O)c4ccc(N[C@H](CCN5CCOCC5)CSc5ccccc5)c(S(=O)(=O)C(F)(F)F)c4)cc3)CC2)C1 | 0.95% (inactive) |

Same assay, conditions: Mel501 cells, caspase-3/7 Glo luminescence, 6 h; at 35 µM (top of the series)

| SMILES | caspase activation |
| --- | --- |
| Cc1ccc(S(=O)(=O)c2c([N+](=O)[O-])c(=O)n(C)c3ccccc23)cc1 | -0.501% (inactive) |
| CCn1c(=O)c([N+](=O)[O-])c(Sc2ccc(C)cc2)c2ccccc21 | -0.736% (inactive) |
| C/C(=N\Nc1nc(N2CCCCC2)nc(N2CCCCC2)n1)c1ccc(F)cc1 | -1.18% (inactive) |
| Cc1ccc(Sc2c(Sc3ccc(C)cc3)c3ccccc3n(Cc3ccccc3)c2=O)cc1 | -1.23% (inactive) |
| Cc1ccc(Sc2c(Sc3ccc(C)cc3)c3ccccc3n(C)c2=O)cc1 | -1.69% (inactive) |
| COc1nc2ccccc2c(Sc2ccc(C)cc2)c1[N+](=O)[O-] | -2.73% (inactive) |
| COc1c([N+](=O)[O-])c(=O)n(C)c2ccccc12 | -0.501% (inactive) |
| O=C(COc1ccc(Cl)cc1Cl)NNc1nc(N2CCOCC2)nc(N2CCOCC2)n1 | -1.89% (inactive) |
| O=c1[nH]c2ccccc2c(O)c1[N+](=O)[O-] | -2.05% (inactive) |
| COCCn1c(=O)c([N+](=O)[O-])c(Sc2ccc(C)cc2)c2ccccc21 | -1.69% (inactive) |
| Cn1c(=O)c([N+](=O)[O-])c(Sc2ccccn2)c2ccccc21 | -1.77% (inactive) |
| CCn1c(=O)c(Sc2ccc(C)cc2)c(Sc2ccc(C)cc2)c2ccccc21 | -1.83% (inactive) |
| COc1ccc(CCNc2nc(N3CCOCC3)nc(N3CCOCC3)n2)cc1OC | 0.627% (inactive) |
| COc1ccc(CCNc2nc(N3CCCC3)nc(N3CCCC3)n2)cc1OC | 0.012% (inactive) |
| COc1ccc(N2CCN(c3nc(NCCc4ccc(OC)c(OC)c4)nc(N4CCOCC4)n3)CC2)cc1 | -1.94% (inactive) |
| Cn1c(=O)c([N+](=O)[O-])c(S(C)(=O)=O)c2ccccc21 | -1.8% (inactive) |
| CCn1c(=O)c([N+](=O)[O-])c(Cl)c2ccccc21 | 2.55% (inactive) |
| COc1nc2ccccc2c(Cl)c1[N+](=O)[O-] | -1.96% (inactive) |
| Cn1c(=O)c(Sc2ccccn2)c(Sc2ccccn2)c2ccccc21 | -2.24% (inactive) |
| Cc1ccc(Sc2c([N+](=O)[O-])c(=O)n(Cc3ccccc3)c3ccccc23)cc1 | -2.41% (inactive) |
| Cc1ccc(Sc2c([N+](=O)[O-])c(=O)n(C)c3ccccc23)cc1 | -1.78% (inactive) |
| COCCn1c(=O)c(Sc2ccc(C)cc2)c(Sc2ccc(C)cc2)c2ccccc21 | -1.29% (inactive) |
| COCCn1c(=O)c([N+](=O)[O-])c(Cl)c2ccccc21 | 6.5% (inactive) |
